In ChEMBL document CHEMBL4196130, “3-(2-Carboxyethyl)indole-2-carboxylic Acid Derivatives: Structural Requirements and Properties of Potent Agonists of the Orphan G Protein-Coupled Receptor GPR17” (J Med Chem, 2018):
Calls of active or inactive are those of the source. The calls are words filed in the database; no cut-off is given here.

Key:
[1] = biological target: T1, Uracil nucleotide/cysteinyl leukotriene receptor (Homo sapiens, UniProt Q13304); assay: Antagonist activity at human GPR17 expressed in human 1321N1 cells assessed as inhibition of MDL 29,951-induced calcium mobilization after 1 hr by Oregon Green BAPTA-1/AM dye-based fluorescence assay; type: functional, cell-based
T1 sequence (Q13304 whole entry): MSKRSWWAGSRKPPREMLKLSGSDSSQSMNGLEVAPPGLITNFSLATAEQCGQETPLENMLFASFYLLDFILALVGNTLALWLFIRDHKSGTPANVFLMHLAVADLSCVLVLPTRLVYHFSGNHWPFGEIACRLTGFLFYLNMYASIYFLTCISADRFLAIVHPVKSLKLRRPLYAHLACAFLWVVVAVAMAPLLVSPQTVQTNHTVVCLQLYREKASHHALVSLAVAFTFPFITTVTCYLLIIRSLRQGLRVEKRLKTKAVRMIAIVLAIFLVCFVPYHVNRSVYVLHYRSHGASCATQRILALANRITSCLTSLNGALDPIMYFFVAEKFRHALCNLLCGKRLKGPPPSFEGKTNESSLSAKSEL
In short: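 Oregon Green BAPTA-1/AM calcium assay in hGPR17-1321N1 cells (1 h dye loading at 25°C in KRH buffer pH 7.4). Full inhibition curves were run for potent antagonists. Fluorescence was read at 520 nm.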

[2] = biological target: T1, Uracil nucleotide/cysteinyl leukotriene receptor; assay: Agonist activity at human GPR17 expressed in human 1321N1 cells assessed as induction of calcium mobilization at >100 uM after 1 hr by Oregon Green BAPTA-1/AM dye-based fluorescence assay relative to control; type: functional, cell-based
[3] = biological target: T1, Uracil nucleotide/cysteinyl leukotriene receptor; assay: Agonist activity at human GPR17 expressed in human 1321N1 cells assessed as induction of calcium mobilization after 1 hr by Oregon Green BAPTA-1/AM dye-based fluorescence assay; type: functional, cell-based
In short: (§1)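 Stably transfected 1321N1 astrocytoma cells were trypsin/EDTA-harvested, held 45 min at 37°C, then loaded 1 h at 25°C in KRH buffer pH 7.4 with 3 µM Oregon Green BAPTA-1/AM and 1% Pluronic F127, washed, and plated at ~16,000 cells/well. Fluorescence was read at 520 nm for 30 s after compound injection. Efficacy was expressed relative to the maximum given by 10 µM MDL 29,951. EC50 came from concentration-response curves, run for compounds exceeding 50% stimulation at 10 µM. At least three independent experiments, each in duplicate.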

[4] = biological target: T1, Uracil nucleotide/cysteinyl leukotriene receptor; assay: Agonist activity at human GPR17 expressed in human 1321N1 cells assessed as induction of calcium mobilization at >30 uM after 1 hr by Oregon Green BAPTA-1/AM dye-based fluorescence assay relative to control; type: functional, cell-based
[5] = biological target: T1, Uracil nucleotide/cysteinyl leukotriene receptor; assay: Agonist activity at human GPR17 expressed in human 1321N1 cells assessed as induction of calcium mobilization after 1 hr by Oregon Green BAPTA-1/AM dye-based fluorescence assay relative to MDL 29,951; type: functional, cell-based; in short: as §1
[6] = biological target: P2Y purinoceptor 12 (Homo sapiens) (UniProt Q9H244); assay: Agonist activity at human P2Y12 receptor transfected in CHO cells assessed as induction of beta-arrestin translocation; type: functional, cell-based
Chain of P2Y purinoceptor 12 (Homo sapiens) (Q9H244 whole entry): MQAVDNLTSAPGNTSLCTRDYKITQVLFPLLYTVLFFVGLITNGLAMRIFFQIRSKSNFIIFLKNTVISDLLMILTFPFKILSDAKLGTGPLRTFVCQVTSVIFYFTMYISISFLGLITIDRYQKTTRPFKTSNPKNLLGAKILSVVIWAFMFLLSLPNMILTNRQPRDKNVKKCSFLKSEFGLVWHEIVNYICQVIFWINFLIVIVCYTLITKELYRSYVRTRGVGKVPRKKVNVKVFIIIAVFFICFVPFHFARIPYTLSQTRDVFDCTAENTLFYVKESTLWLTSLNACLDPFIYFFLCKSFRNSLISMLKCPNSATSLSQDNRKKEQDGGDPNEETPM
In short: (§2)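 β-Arrestin translocation assays were run in CHO cells stably transfected with human P2Y12 or P2Y14 receptors.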

[7] = biological target: P2Y purinoceptor 6 (Homo sapiens) (UniProt Q15077); assay: Agonist activity at human P2Y6 receptor transfected in human 1321N1 cells assessed as induction of calcium mobilization after 30 mins in presence of UDP by fluo-4 dye based assay; type: functional, cell-based
Chain of P2Y purinoceptor 6 (Homo sapiens) (Q15077 whole entry): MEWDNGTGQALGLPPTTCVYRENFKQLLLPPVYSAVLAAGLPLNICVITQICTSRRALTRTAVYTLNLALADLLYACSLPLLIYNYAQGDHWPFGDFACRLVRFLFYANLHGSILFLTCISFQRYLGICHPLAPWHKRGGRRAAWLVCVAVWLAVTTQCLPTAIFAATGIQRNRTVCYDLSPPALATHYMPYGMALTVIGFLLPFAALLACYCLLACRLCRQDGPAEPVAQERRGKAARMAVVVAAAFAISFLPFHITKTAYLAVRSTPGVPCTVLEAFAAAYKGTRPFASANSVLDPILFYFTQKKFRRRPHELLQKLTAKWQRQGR
In short: (§3)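 Calcium mobilization was measured in 1321N1 astrocytoma cells stably transfected with human P2Y1, P2Y2, P2Y4 or P2Y6 receptors, read on a Flexstation III microplate reader.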

[8] = biological target: P2Y purinoceptor 1 (Homo sapiens) (UniProt P47900); assay: Agonist activity at human P2Y1 receptor transfected in human 1321N1 cells assessed as induction of calcium mobilization after 30 mins in presence of ADP by fluo-4 dye based assay; type: functional, cell-based; in short: as §3
Chain of P2Y purinoceptor 1 (Homo sapiens) (P47900 whole entry): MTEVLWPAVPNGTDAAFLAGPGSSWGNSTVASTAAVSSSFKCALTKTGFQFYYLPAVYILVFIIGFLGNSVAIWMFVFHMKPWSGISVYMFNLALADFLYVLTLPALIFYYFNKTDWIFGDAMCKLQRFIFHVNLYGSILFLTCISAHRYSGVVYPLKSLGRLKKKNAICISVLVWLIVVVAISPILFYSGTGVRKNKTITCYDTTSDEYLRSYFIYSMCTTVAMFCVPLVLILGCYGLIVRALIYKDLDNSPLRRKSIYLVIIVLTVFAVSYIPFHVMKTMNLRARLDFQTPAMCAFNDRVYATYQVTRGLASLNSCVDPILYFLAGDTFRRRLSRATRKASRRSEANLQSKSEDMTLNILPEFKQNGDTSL

[9] = biological target: P2Y purinoceptor 2 (Homo sapiens, UniProt P41231); assay: Agonist activity at human P2Y2 receptor transfected in human 1321N1 cells assessed as induction of calcium mobilization after 30 mins in presence of UTP by fluo-4 dye based assay; type: functional, cell-based; in short: as §3
Chain of P2Y purinoceptor 2 (P41231 whole entry): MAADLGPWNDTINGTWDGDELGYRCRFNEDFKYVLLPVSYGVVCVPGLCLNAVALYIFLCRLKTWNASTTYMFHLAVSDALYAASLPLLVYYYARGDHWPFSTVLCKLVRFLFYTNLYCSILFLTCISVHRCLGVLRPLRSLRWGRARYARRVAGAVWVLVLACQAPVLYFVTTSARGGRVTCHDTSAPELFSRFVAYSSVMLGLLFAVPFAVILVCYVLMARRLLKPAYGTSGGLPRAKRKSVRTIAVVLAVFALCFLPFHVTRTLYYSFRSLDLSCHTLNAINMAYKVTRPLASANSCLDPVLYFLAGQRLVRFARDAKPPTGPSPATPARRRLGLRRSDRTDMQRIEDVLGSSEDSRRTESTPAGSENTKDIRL

[10] = biological target: P2Y purinoceptor 4 (Homo sapiens) (UniProt P51582); assay: Agonist activity at human P2Y4 receptor transfected in human 1321N1 cells assessed as induction of calcium mobilization after 30 mins in presence of UTP by fluo-4 dye based assay; type: functional, cell-based; in short: as §3
Chain of P2Y purinoceptor 4 (Homo sapiens) (P51582 whole entry): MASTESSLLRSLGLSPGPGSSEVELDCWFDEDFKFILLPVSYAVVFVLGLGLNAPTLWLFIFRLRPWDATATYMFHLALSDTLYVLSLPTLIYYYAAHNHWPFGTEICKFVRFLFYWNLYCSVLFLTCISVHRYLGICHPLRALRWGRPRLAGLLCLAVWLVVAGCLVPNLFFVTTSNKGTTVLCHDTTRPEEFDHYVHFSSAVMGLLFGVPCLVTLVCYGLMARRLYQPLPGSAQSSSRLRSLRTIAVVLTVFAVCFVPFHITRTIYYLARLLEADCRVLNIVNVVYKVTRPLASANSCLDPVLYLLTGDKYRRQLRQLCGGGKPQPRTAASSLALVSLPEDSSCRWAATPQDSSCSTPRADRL

[11] = biological target: T2, P2Y purinoceptor 14 (Homo sapiens) (UniProt Q15391); assay: Agonist activity at human P2Y14 receptor transfected in CHO cells assessed as induction of beta-arrestin translocation; type: functional, cell-based; in short: as §2
T2 sequence (whole entry): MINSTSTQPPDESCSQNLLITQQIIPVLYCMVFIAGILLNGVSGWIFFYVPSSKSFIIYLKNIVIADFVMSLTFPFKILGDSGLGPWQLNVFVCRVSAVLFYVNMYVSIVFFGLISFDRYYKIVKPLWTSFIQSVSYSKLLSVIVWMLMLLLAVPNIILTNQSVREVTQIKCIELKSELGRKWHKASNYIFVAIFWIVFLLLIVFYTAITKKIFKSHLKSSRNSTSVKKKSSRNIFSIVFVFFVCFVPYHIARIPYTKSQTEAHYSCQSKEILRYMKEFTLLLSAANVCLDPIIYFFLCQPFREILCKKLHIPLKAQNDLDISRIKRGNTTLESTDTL

[12] = biological target: T1, Uracil nucleotide/cysteinyl leukotriene receptor; assay: Agonist activity at human GPR17 expressed in human 1321N1 cells assessed as induction of calcium mobilization at >10 uM after 1 hr by Oregon Green BAPTA-1/AM dye-based fluorescence assay relative to control; type: functional, cell-based
[13] = biological target: T1, Uracil nucleotide/cysteinyl leukotriene receptor; assay: Antagonist activity at human GPR17 expressed in human 1321N1 cells assessed as inhibition of MDL 29,951-induced calcium mobilization at 30 uM after 1 hr by Oregon Green BAPTA-1/AM dye-based fluorescence assay relative to control
[14] = biological target: Uracil nucleotide/cysteinyl leukotriene receptor (Rattus norvegicus, UniProt Q09QM4); assay: Agonist activity at rat GPR17 expressed in HEK293 cells assessed as induction of intracellular calcium mobilization by calcium 5-dye based assay; type: functional, cell-based
Chain of Uracil nucleotide/cysteinyl leukotriene receptor (Rattus norvegicus, UniProt Q09QM4) (Q09QM4 whole entry): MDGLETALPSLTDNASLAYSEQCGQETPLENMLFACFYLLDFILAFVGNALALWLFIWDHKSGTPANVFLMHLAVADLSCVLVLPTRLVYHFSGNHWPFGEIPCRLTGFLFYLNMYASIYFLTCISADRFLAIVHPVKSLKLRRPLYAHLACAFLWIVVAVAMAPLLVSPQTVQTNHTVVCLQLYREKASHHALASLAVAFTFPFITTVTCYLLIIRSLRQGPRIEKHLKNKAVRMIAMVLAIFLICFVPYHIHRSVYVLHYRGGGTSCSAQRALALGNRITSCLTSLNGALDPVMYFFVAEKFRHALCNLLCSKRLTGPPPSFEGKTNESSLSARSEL
In short: (§4)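 HEK293 cells expressing rat or mouse GPR17 were seeded at 60,000 cells/well on poly-D-lysine plates and loaded 40 min with Calcium 5 indicator dye. Calcium signals were read on a plate reader. EC50 was obtained by nonlinear regression of concentration-response data. Means ± SEM from 3 independent experiments.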

[15] = Selectivity ratio of EC50 for rat GPR17 expressed in HEK293 cells to EC50 for human GPR17 expressed in human 1321N1 cells; type: cell-based
[16] = Selectivity ratio of EC50 for mouse GPR17 expressed in HEK293 cells to EC50 for human GPR17 expressed in human 1321N1 cells; type: cell-based
[17] = biological target: Uracil nucleotide/cysteinyl leukotriene receptor (Mus musculus, UniProt Q6NS65); assay: Agonist activity at mouse GPR17 expressed in HEK293 cells assessed as induction of intracellular calcium mobilization by calcium 5-dye based assay; type: functional, cell-based; in short: as §4
Chain of Uracil nucleotide/cysteinyl leukotriene receptor (Mus musculus, UniProt Q6NS65) (Q6NS65 whole entry): as the sequence (Q09QM4 whole entry) above, with D2N, T6A, A15S, S270A counted along it

[18] = biological target: T1, Uracil nucleotide/cysteinyl leukotriene receptor; assay: Displacement of [3H]PSB-12150 from human GPR17 expressed in CHO cell membranes after 60 mins by liquid scintillation counting
In short: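 Membranes from CHO cells stably expressing human GPR17 were incubated 60 min at 25°C with 25 nM [3H]PSB-12150 (17 Ci/mmol), 10 mM MgCl2 and increasing test compound concentrations. Bound radioligand was separated by GF/B filtration and counted by liquid scintillation. Nonspecific binding was defined with 100 µM unlabeled PSB-12150. Ki came from the Cheng-Prusoff equation with KD 1190 nM. Three independent experiments in duplicate.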

EC50 [3] [µM]	Activity [4] [%]	Emax [5] [%]	SMILES	other results
> 100			COc1ccc2c(CCC(=O)O)c(C(=O)O)[nH]c2c1	IC50 [1]: 8.4 µM; Activity [2]: 35%
> 30	9		O=C(O)CCc1c(C(=O)O)[nH]c2ccc(F)cc12	
3.01		65	O=C(O)CCc1c(C(=O)O)[nH]c2c(F)c(-c3ccccc3)ccc12	
0.117		77	CCCCCCCCOc1cc(Cl)c2c(CCC(=O)O)c(C(=O)O)[nH]c2c1	
0.624		100	O=C(O)CCc1c(C(=O)O)[nH]c2cc(F)cc(Br)c12	
7.9		87	O=C(O)CCc1c(C(=O)O)[nH]c2c(F)c(Cl)ccc12	
0.0279		102	O=C(O)CCc1c(C(=O)O)[nH]c2cc(Br)cc(F)c12	Activity [6]: inactive; Activity [7]: inactive; Activity [8]: inactive; Activity [9]: inactive; Activity [10]: inactive; Activity [11]: inactive
> 30	11		O=C(O)CCc1c(C(=O)O)[nH]c2cc(Cl)c(Cl)cc12	
> 30	6		CC(C)c1ccc2[nH]c(C(=O)O)c(CCC(=O)O)c2c1	
> 30	1		O=C(O)CCCc1c(C(=O)O)[nH]c2cc(Cl)cc(Cl)c12	
> 10			CCCCCCCCOc1cc(Cl)cc2[nH]c(C(=O)O)c(CCC(=O)O)c12	Activity [12]: 25%
4.02		48	O=C(O)CCc1c(C(=O)O)[nH]c2cc(-c3ccc(F)cc3)ccc12	
3.68		101	O=C(O)CCc1c(C(=O)O)[nH]c2cc(Cl)cc(-c3ccc(F)cc3)c12	
4.09		84	O=C(O)CCc1c(C(=O)O)[nH]c2cc(-c3ccccc3)cc(-c3ccccc3)c12	
		84	O=C(O)CCc1c(C(=O)O)[nH]c2cc(Cl)ccc12	
0.0321		122	O=C(O)CCc1c(C(=O)O)[nH]c2cc(I)cc(F)c12	Activity [6]: inactive; Activity [7]: inactive; Activity [8]: inactive; Activity [9]: inactive; Activity [10]: inactive; Activity [11]: inactive
≥ 10			CCCCCOc1cc(Cl)cc2[nH]c(C(=O)O)c(CCC(=O)O)c12	
14.4		57	O=C(O)CCc1c(C(=O)O)[nH]c2c(F)c(-c3ccco3)ccc12	
15.1		76	Cc1cc(C)c2c(CCC(=O)O)c(C(=O)O)[nH]c2c1	
1.68		41	O=C(O)CCc1c[nH]c2cc(Cl)cc(Cl)c12	
> 30	16		O=C(O)CCc1c(C(=O)O)[nH]c2c(Cl)cc(Cl)c(Cl)c12	
0.423		92	O=C(O)CCc1c(C(=O)O)[nH]c2cc(-c3ccc(F)cc3)cc(Cl)c12	
≥ 10			O=C(O)CCc1c(C(=O)O)[nH]c2cc(F)ccc12	
9.55		87	O=C(O)CCc1c(C(=O)O)[nH]c2cc(-c3cccs3)ccc12	
4.98		80	O=C(O)CCc1c(C(=O)O)[nH]c2cc(Cc3ccccc3)ccc12	

EC50 [3] [µM]	Activity [4] [%]	Emax [5] [%]	SMILES	other results
4.83		98	O=C(O)CCc1c(C(=O)O)[nH]c2c(F)c(Br)ccc12	
> 30	1		O=C(O)CCc1c(C(=O)O)[nH]c2c(Cl)ccc(Cl)c12	
1.47		92	O=C(O)CCc1c(C(=O)O)[nH]c2cc(F)cc(I)c12	
	1		O=C(O)Cc1c[nH]c2ccc(O)cc12	IC50 [1]: > 30 µM; inhibition [13]: 7%
0.27		100	O=C(O)CCc1c(C(=O)O)[nH]c2cc(Oc3ccccc3)ccc12	
> 100			O=C(O)CCc1c(C(=O)O)[nH]c2c(F)c(-c3ccc(F)cc3)ccc12	
	0		COc1ccc2c(c1)c(CC(=O)O)c(C)n2C(=O)c1ccc(Cl)cc1 [INDOMETHACIN]	IC50 [1]: 28.8 µM
> 30	0		O=C(O)CCc1c(C(=O)O)[nH]c2c1ccc1ccccc12	
			O=C(O)CCc1c(C(=O)O)[nH]c2cc(Cl)cc(Cl)c12	EC50 [14]: 705 nM; Activity [6]: inactive; Ratio EC50 [15]: 2 to 6; Ratio EC50 [16]: 2 to 6; Activity [7]: inactive; Activity [8]: inactive; Activity [9]: inactive; Activity [10]: inactive; Activity [11]: inactive; EC50 [17]: 1110 nM; Ki [18]: 2450 nM
0.103		98	CCCCCOc1cc(Cl)c2c(CCC(=O)O)c(C(=O)O)[nH]c2c1	
	0		CN(C)CCc1c[nH]c2ccc(Cn3cncn3)cc12 [RIZATRIPTAN]	IC50 [1]: > 30 µM; inhibition [13]: 27%
> 30	5		COc1ccc2[nH]c(C(=O)O)c(CCC(=O)O)c2c1	
	0		N[C@@H](Cc1c[nH]c2ccccc12)C(=O)O [TRYPTOPHAN]	IC50 [1]: > 30 µM; inhibition [13]: 1%
> 100			O=C(O)CCc1c(C(=O)O)[nH]c2c(F)c(-c3cccs3)ccc12	Activity [2]: 21%
> 100			O=C(O)CCc1c(C(=O)O)[nH]c2c(Cl)c(Cl)ccc12	Activity [2]: 5%
> 30	22		O=C(O)/C=C/c1c(C(=O)O)[nH]c2cc(Cl)cc(Cl)c12	
5.44			O=C(O)CCc1c(C(=O)O)n(CCC(=O)O)c2cc(Cl)cc(Cl)c12	
		72	O=C(O)CCc1c(C(=O)O)[nH]c2cc(F)cc(F)c12	
4.13		74	O=C(O)CCc1c(C(=O)O)[nH]c2cc(-c3ccco3)ccc12	
> 100			COc1cccc2[nH]c(C(=O)O)c(CCC(=O)O)c12	Activity [2]: 4%
		83	O=C(O)CCc1c(C(=O)O)[nH]c2cc(-c3ccccc3)ccc12	
> 100			O=C(O)CCc1c(C(=O)O)[nH]c2cccc(-c3ccccc3)c12	Activity [2]: 3%
> 30	8		O=C(O)CCc1c(C(=O)O)[nH]c2ccccc12	
> 30	16		Cn1c(C(=O)O)c(CCC(=O)O)c2c(Cl)cc(Cl)cc21	
